Measured values of several laboratories.
In brackets after ≈: the same amount, converted by molar mass.
Organism: Escherichia coli

Compound | assay | test system | setting | measurement | result
CC(C)CCCCCCCCCCCCCCc1cc(O)cc(O)c1 | microbial growth | – | – | IC50 | 47.3 µM
O=C(N[C@H](CO)[C@H](O)c1ccc([N+](=O)[O-])cc1)C(Cl)Cl | microbial growth | – | – | MIC90 | 15.6 µg/mL (≈ 48.3 µM)
COC(=O)c1cc(-c2cccc(NC(=S)Nc3ccc(Cl)cc3)c2)on1 | microbial growth, broth dilution | ATCC25922 | – | MIC | > 64 µg/mL
C[n+]1c(/C=C/c2ccc(O)cc2)cc(/C=C2\Sc3ccccc3N2CCCN2CCCC2)c2ccccc21.[I-] | microbial growth, broth dilution | ATCCBAA2469 | – | MIC | 16 µg/mL
COC(=O)c1cc(-c2cccc(NC(=O)Nc3ccc(F)c(F)c3)c2)on1 | microbial growth, broth dilution | ATCC25922 | – | MIC | > 64 µg/mL
Cc1c(NN=C(C#N)C2=NC(=O)CS2)c(=O)n(-c2ccccc2)n1C | microbial killing, broth dilution | – | – | MBC | 0.25 µg/mL (≈ 0.705 µM)
CC1(C)S[C@@H]2[C@H](NC(=O)[C@H](N)c3ccccc3)C(=O)N2[C@H]1C(=O)O | microbial growth, well diffusion | ATCC35218 | 60000 µg/mL | inhibition zone | 15 mm
CCCCCCCCCCCCCCCCCCCCc1cc(O)cc(O)c1 | microbial growth | – | – | IC50 | > 200 µM
COC(=O)c1cc(-c2cccc(NC(=O)Nc3ccc(F)cc3F)c2)on1 | microbial growth, broth dilution | ATCC25922 | – | MIC | > 64 µg/mL
O=C(Sc1cccccc1=O)c1ccccc1 | microbial growth, broth dilution | ATCC35218 | – | MIC80 | 19.8 µM (≈ 4.8 µg/mL)
COC(=O)c1cc(-c2cccc(NC(=S)Nc3ccc(F)cc3F)c2)on1 | microbial growth, broth dilution | ATCC25922 | – | MIC | > 64 µg/mL
CCCCCCCCCCCC(=O)OC[C@H]1O[C@@H](n2cc(C)c(=O)[nH]c2=O)C[C@@H]1O | microbial killing, broth dilution | – | – | MBC | 16 µg/mL (≈ 37.7 µM)
CC(C)CCCCCCCCCCCCCCCc1cc(O)cc(O)c1 | microbial growth | – | – | IC50 | 70.2 µM
